In ChEMBL document CHEMBL4680287, “Ibrexafungerp: An orally active β-1,3-glucan synthesis inhibitor” (Bioorg Med Chem Lett, 2021):
Converted amounts (≈) assume the structure as drawn.

Legend:
[1] = Inhibition of beta-1,3-glucan synthase in Candida albicans MY1055 microsomal membrane assessed as inhibition of TCA-insoluble material formation using UDP-[3H]-glucose as substrate incubated for 2 hrs in presence of GTP by radioactivity-based assay; type: microsomes, Microsome
Outline: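 GS IC50 measured using Candida albicans MY1055 microsomal membrane fragments as the enzyme source.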

Aspergillus fumigatus [2] = assay: Antifungal activity against Aspergillus fumigatus MF5668 assessed inhibition of fungal growth by measuring morphological changes measured after 24 hrs by microscopy; type: functional; conditions: read-out: MEC
Outline: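 Microdilution per CLSI protocols in RPMI medium. Read-out is the minimum effective concentration (MEC). Run without serum and with 50% human serum.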

Candida albicans [3] = assay: Antifungal activity against Candida albicans MY1055 assessed as fungal growth inhibition measured after 24 hrs in presence of 50% mouse serum by liquid microdilution method; type: functional
Outline: (§1)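 Broth microdilution per CLSI protocols in RPMI medium. Read-out is the MIC, the lowest concentration completely inhibiting fungal growth. Run without serum and with added serum.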

Candida albicans [4] = assay: Antifungal activity against Candida albicans MY1055 infected in DBA/2 mouse model of disseminated candidiasis assessed as reduction in fungal burden in kidney by measuring log change in colony forming units at 12.5 mg/kg, po bid for 7 days by TOKA; type: functional; conditions: time 7 day
Outline: (§2)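 Murine disseminated candidiasis model (TOKA) in mice challenged with C. albicans MY1055 at 2.44 x 10^4 CFU/mouse. Dosed PO, or IP where stated. Kidneys collected aseptically 7 days after challenge and CFUs/g counted. Change in log CFU/g is relative to sham-treated controls; significance by two-tailed t test. Clearance is the percentage of kidneys below the detection limit.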

Candida albicans [5] = assay: Antifungal activity against Candida albicans MY1055 infected in DBA/2 mouse model of disseminated candidiasis assessed as reduction in fungal burden in kidney by measuring log change in colony forming units at 25 mg/kg, po bid for 7 days by TOKA; type: functional; conditions: time 7 day; outline: as §2
Candida albicans [6] = assay: Antifungal activity against Candida albicans MY1055 assessed as fungal growth inhibition measured after 24 hrs by liquid microdilution method; type: functional; outline: as §1
[7] = Dose normalized AUC in po dosed mouse; type: ADME, organism-based; conditions: in vivo
Candida albicans [8] = assay: Antifungal activity against Candida albicans MY1055 infected in DBA/2 mouse model of disseminated candidiasis assessed as reduction in fungal burden in kidney by measuring log change in colony forming units at 6.25 mg/kg, po bid for 7 days by TOKA; type: functional; conditions: time 7 day; outline: as §2
[9] = Oral bioavailability in mouse; type: ADME, organism-based; conditions: in vivo
Outline: (§3)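 Oral bioavailability calculated as oral AUC normalized to the IV dose, divided by the IV AUC.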

Candida albicans [10] = assay: Antifungal activity against Candida albicans MY1055 infected in DBA/2 mouse model of disseminated candidiasis assessed as reduction in fungal burden in kidney by measuring log change in colony forming units at 12.5 mg/kg, ip bid for 7 days by TOKA; type: functional; conditions: time 7 day; outline: as §2
Aspergillus fumigatus [11] = assay: Antifungal activity against Aspergillus fumigatus MF5668 infected in DBA/2N mouse assessed as mouse survival at 1.56 mg/kg, ip bid administered for 7 days starting from 15 to 30 mins post infection and measured up to 21 days relative to control; type: functional; conditions: 168 h, time 7 day
Outline: (§4)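 DBA/2N mice were infected IV with A. fumigatus MF5668 (6.7 x 10^5 CFU/mouse) and treated IP bid for 7 days. Percent survival per dose group was scored at the end of the 21-day survival model and compared with the sham-treated control group.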

[12] = Clearance in rat; type: ADME; conditions: in vivo
Aspergillus fumigatus [13] = assay: Antifungal activity against Aspergillus fumigatus MF5668 infected in DBA/2N mouse assessed as mouse survival at 3.125 mg/kg, ip bid administered for 7 days starting from 15 to 30 mins post infection and measured up to 21 days relative to control; type: functional; conditions: 168 h, time 7 day; outline: as §4
[14] = Oral bioavailability in rat; type: ADME, organism-based; conditions: in vivo; outline: as §3
[15] = Half life in rat; type: ADME; conditions: in vivo
Aspergillus fumigatus [16] = assay: Antifungal activity against Aspergillus fumigatus MF5668 infected in ip dosed DBA/2N mouse assessed as 90% mouse survival administered bid administered for 7 days starting from 15 to 30 mins post infection and measured up to 21 days; type: functional; conditions: 168 h, time 7 day
Aspergillus fumigatus [17] = assay: Antifungal activity against Aspergillus fumigatus MF5668 infected in DBA/2N mouse assessed as mouse survival at 6.25 mg/kg, ip bid administered for 7 days starting from 15 to 30 mins post infection and measured up to 21 days relative to control; type: functional; conditions: 168 h, time 7 day; outline: as §4
Aspergillus fumigatus [18] = assay: Antifungal activity against Aspergillus fumigatus MF5668 infected in DBA/2N mouse assessed as mouse survival at 12.5 mg/kg, ip bid administered for 7 days starting from 15 to 30 mins post infection and measured up to 21 days relative to control; type: functional; conditions: 168 h, time 7 day; outline: as §4
Aspergillus fumigatus [19] = assay: Antifungal activity against Aspergillus fumigatus MF5668 infected in DBA/2N mouse assessed as mean survival time at 3.125 mg/kg, ip bid administered for 7 days starting from 15 to 30 mins post infection and measured up to 21 days; type: functional; conditions: time 7 day
Outline: (§5)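 DBA/2N mice were challenged IV with A. fumigatus MF5668 at 6.7 x 10^5 CFU/mouse, then dosed IP twice daily for 7 days. Survival was followed over a 21-day model, and mean survival time in days was recorded per dose group. A sham-treated control group was run alongside.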

[20] = Dose normalized AUC in po dosed rat; type: ADME, organism-based; conditions: in vivo
[21] = Clearance in mouse; type: ADME, organism-based; conditions: in vivo
Aspergillus fumigatus [22] = assay: Antifungal activity against Aspergillus fumigatus MF5668 infected in DBA/2N mouse assessed as mean survival time at 12.5 mg/kg, ip bid administered for 7 days starting from 15 to 30 mins post infection and measured up to 21 days; type: functional; conditions: time 7 day; outline: as §5
Candida albicans [23] = assay: Antifungal activity against Candida albicans MY1055 infected in ip dosed DBA/2 mouse model of disseminated candidiasis assessed as reduction in fungal burden in kidney administered bid for 7 days by TOKA; type: functional; conditions: 168 h, time 7 day; outline: as §2
Aspergillus fumigatus [24] = assay: Antifungal activity against Aspergillus fumigatus MF5668 infected in ip dosed DBA/2N mouse assessed as 50% mouse survival administered bid administered for 7 days starting from 15 to 30 mins post infection and measured up to 21 days; conditions: 168 h
Aspergillus fumigatus [25] = assay: Antifungal activity against Aspergillus fumigatus MF5668 infected in DBA/2N mouse assessed as mean survival time at 6.25 mg/kg, ip bid administered for 7 days starting from 15 to 30 mins post infection and measured up to 21 days; type: functional; conditions: time 7 day; outline: as §5
Aspergillus fumigatus [26] = assay: Antifungal activity against Aspergillus fumigatus MF5668 infected in DBA/2N mouse assessed as mean survival time at 1.56 mg/kg, ip bid administered for 7 days starting from 15 to 30 mins post infection and measured up to 21 days; type: functional; conditions: time 7 day; outline: as §5
[27] = Half life in mouse; type: ADME, organism-based; conditions: in vivo

| Compound | IC50 [1] | MIC (Candida albicans [3]) | MIC (Candida albicans [6]) | AUC/dose [7] | bioavailability [9] | minimal effective concentration (Aspergillus fumigatus [2]) | Activity (Candida albicans [4]) | Activity (Candida albicans [5]) | Activity (Candida albicans [8]) | also measured |
| --- | --- | --- | --- | --- | --- | --- | --- | --- | --- | --- |
| CC(C)[C@@H](C)[C@@]1(C)CC[C@]2(C)[C@H]3CC[C@@H]4[C@@]5(COC[C@@]4(C)[C@@H](OC[C@](C)(N)C(C)C)[C@H](n4ncnc4-c4ccccc4)C5)C3=CC[C@@]2(C)[C@@H]1C(=O)O | 0.003 µg/mL | 4 µg/mL | 0.25 µg/mL (≈ 0.35 µM) | 0.5 µM·kg·h/mg | 28% | < 0.03 µg/mL | -1.7 deltalog10CFU | -2.4 deltalog10CFU | -0.2 deltalog10CFU | – |
| CC(C)[C@@H](C)[C@@]1(C)CC[C@]2(C)[C@H]3CC[C@@H]4[C@@]5(COC[C@@]4(C)[C@@H](OC[C@@]4(N)CCOCC4(C)C)[C@H](n4ncnc4-c4ccncc4)C5)C3=CC[C@@]2(C)[C@@H]1C(=O)O | 0.004 µg/mL | 1 µg/mL | 0.06 µg/mL (≈ 0.0791 µM) | 0.35 µM·kg·h/mg | 25% | 0.004 µg/mL | -2.2 deltalog10CFU | -3.2 deltalog10CFU | -0.9 deltalog10CFU | – |
| CC(C)[C@@H](C)[C@@]1(C)CC[C@]2(C)[C@H]3CC[C@@H]4[C@@]5(COC[C@@]4(C)[C@@H](OCC4(N)CCOCC4)[C@H](n4ncnc4-c4ccncc4)C5)C3=CC[C@@]2(C)[C@@H]1C(=O)O | 0.002 µg/mL | 0.25 µg/mL | < 0.03 µg/mL | 0.18 µM·kg·h/mg | 13% | < 0.03 µg/mL | -3.1 deltalog10CFU | -3.9 deltalog10CFU | -1.4 deltalog10CFU | survival at 1.56 mg/kg (Aspergillus fumigatus [11]): 0%; clearance [12]: 20 mL/min/kg; survival at 3.125 mg/kg (Aspergillus fumigatus [13]): 10%; bioavailability [14]: 30%; half-life [15]: 1.9 h; ED90 (Aspergillus fumigatus [16]): 26 mg/kg; survival at 6.25 mg/kg (Aspergillus fumigatus [17]): 40%; survival at 12.5 mg/kg (Aspergillus fumigatus [18]): 60%; MST (Aspergillus fumigatus [19]): 7.3 days; Activity (Candida albicans [10]): -4 deltalog10CFU; AUC/dose [20]: 0.34 µM·kg·h/mg; clearance [21]: 18 mL/min/kg; MST (Aspergillus fumigatus [22]): 14.6 days; ED99 (Candida albicans [23]): 3.8 mg/kg; ED50 (Aspergillus fumigatus [24]): 11 mg/kg; MST (Aspergillus fumigatus [25]): 12.5 days; MST (Aspergillus fumigatus [26]): 4.1 days; half-life [27]: 2.1 h |
| CC(C)[C@@H](C)[C@@]1(C)CC[C@]2(C)[C@H]3CC[C@@H]4[C@@]5(COC[C@@]4(C)[C@@H](OC[C@](C)(N)C(C)C)[C@H](n4ncnc4-c4ccncc4F)C5)C3=CC[C@@]2(C)[C@@H]1C(=O)O | 0.001 µg/mL | 1 µg/mL | 0.015 µg/mL (≈ 0.0204 µM) | 0.34 µM·kg·h/mg | 26% | 0.008 µg/mL | -2.5 deltalog10CFU | -4.2 deltalog10CFU | -2.6 deltalog10CFU | – |

More lines, main results first:

| IC50 [1] | MIC (Candida albicans [3]) | MIC (Candida albicans [6]) | AUC/dose [7] | bioavailability [9] | Compound | minimal effective concentration (Aspergillus fumigatus [2]) | Activity (Candida albicans [4]) | Activity (Candida albicans [5]) | Activity (Candida albicans [8]) | also measured |
| --- | --- | --- | --- | --- | --- | --- | --- | --- | --- | --- |
| 0.001 µg/mL | 0.5 µg/mL | 0.06 µg/mL (≈ 0.0822 µM) | 0.83 µM·kg·h/mg | 29% | CN[C@@](C)(CO[C@H]1[C@H](n2ncnc2-c2ccncc2)C[C@@]23COC[C@]1(C)[C@@H]2CC[C@H]1C3=CC[C@@]2(C)[C@H](C(=O)O)[C@@](C)([C@H](C)C(C)C)CC[C@]12C)C(C)C | < 0.03 µg/mL | -3.1 deltalog10CFU | -3.7 deltalog10CFU | -0.9 deltalog10CFU | – |
| 0.002 µg/mL | 0.5 µg/mL | < 0.03 µg/mL | 0.65 µM·kg·h/mg | 36% | CC(C)[C@@H](C)[C@@]1(C)CC[C@]2(C)[C@H]3CC[C@@H]4[C@@]5(COC[C@@]4(C)[C@@H](OC[C@](C)(N)C4(C)CC4)[C@H](n4ncnc4-c4ccncc4)C5)C3=CC[C@@]2(C)[C@@H]1C(=O)O | < 0.03 µg/mL | -2.6 deltalog10CFU | -4.3 deltalog10CFU | -1.5 deltalog10CFU | – |
| 0.004 µg/mL | 1 µg/mL | 0.06 µg/mL (≈ 0.0838 µM) | 0.17 µM·kg·h/mg | 11% | CC(C)[C@@H](C)[C@@]1(C)CC[C@]2(C)[C@H]3CC[C@@H]4[C@@]5(COC[C@@]4(C)[C@@H](OC[C@](C)(N)C(C)C)[C@H](n4ncnc4-c4cccnc4)C5)C3=CC[C@@]2(C)[C@@H]1C(=O)O | < 0.03 µg/mL | -2.9 deltalog10CFU | -3.1 deltalog10CFU | -1.4 deltalog10CFU | – |
| 0.002 µg/mL | 1 µg/mL | 0.125 µg/mL (≈ 0.174 µM) | 0.23 µM·kg·h/mg | 29% | CC(C)[C@@H](C)[C@@]1(C)CC[C@]2(C)[C@H]3CC[C@@H]4[C@@]5(COC[C@@]4(C)[C@@H](OC[C@](C)(N)C(C)C)[C@H](n4ncnc4-c4ccnnc4)C5)C3=CC[C@@]2(C)[C@@H]1C(=O)O | < 0.03 µg/mL | -1.2 deltalog10CFU | -2.6 deltalog10CFU | -1.2 deltalog10CFU | – |
| 0.001 µg/mL | 0.5 µg/mL | 0.015 µg/mL (≈ 0.0218 µM) | – | – | CC(C)[C@@H](C)[C@@]1(C)CC[C@]2(C)[C@H]3CC[C@@H]4[C@@]5(COC[C@@]4(C)[C@@H](OCC(C)(C)N)[C@H](n4ncnc4-c4ccncc4)C5)C3=CC[C@@]2(C)[C@@H]1C(=O)O | < 0.03 µg/mL | -1.1 deltalog10CFU | – | – | Activity (Candida albicans [10]): -4.2 deltalog10CFU |
